Calls of active or inactive are those of the source. No cut-off for these calls is given here.
Experiments:
[1] = target: T1, Chromodomain Y-like protein (Mus musculus) (UniProt Q9WTK2); experiment: Inhibition of CDYL in C57BL/6 mouse hippocampal neurons as increase in MYT1 mRNA expression at 150 uM incubated for 24 hrs by RT-qPCR analysis
T1 sequence (whole entry): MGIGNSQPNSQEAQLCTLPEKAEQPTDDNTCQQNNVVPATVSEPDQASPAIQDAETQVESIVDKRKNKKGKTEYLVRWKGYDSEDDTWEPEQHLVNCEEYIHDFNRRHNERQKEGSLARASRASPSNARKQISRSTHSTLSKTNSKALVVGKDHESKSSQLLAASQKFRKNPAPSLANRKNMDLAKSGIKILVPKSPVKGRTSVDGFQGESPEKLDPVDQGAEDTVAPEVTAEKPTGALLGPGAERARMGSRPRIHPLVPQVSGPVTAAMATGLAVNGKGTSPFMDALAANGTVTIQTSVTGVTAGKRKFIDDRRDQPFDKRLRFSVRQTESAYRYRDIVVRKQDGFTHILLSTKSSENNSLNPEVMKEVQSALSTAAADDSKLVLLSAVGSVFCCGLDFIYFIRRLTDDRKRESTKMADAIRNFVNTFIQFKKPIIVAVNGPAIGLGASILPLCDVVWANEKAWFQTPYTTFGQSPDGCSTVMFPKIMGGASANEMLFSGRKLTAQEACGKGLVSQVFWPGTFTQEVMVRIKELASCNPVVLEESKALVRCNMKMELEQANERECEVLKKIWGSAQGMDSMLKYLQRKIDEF
Outline: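 Mouse cortical or hippocampal neurons, dissociated with trypsin and kept in Neurobasal/B27, treated with 150 µM compound for 24 h. mRNA measured by SYBR green RT-qPCR with the 2^-ΔΔCt method, GAPDH as reference, relative to DMSO. Mean ± S.E.M. of triplicate experiments, Student's t-test.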

[2] = target: T2, Chromodomain Y-like protein (Homo sapiens, UniProt Q9Y232); experiment: Binding affinity to recombinant human N-terminal GST-tagged CDYL (1 to 60 residues) expressed in Escherichia coli […] by SPR analysis
T2 sequence (Q9Y232 whole entry): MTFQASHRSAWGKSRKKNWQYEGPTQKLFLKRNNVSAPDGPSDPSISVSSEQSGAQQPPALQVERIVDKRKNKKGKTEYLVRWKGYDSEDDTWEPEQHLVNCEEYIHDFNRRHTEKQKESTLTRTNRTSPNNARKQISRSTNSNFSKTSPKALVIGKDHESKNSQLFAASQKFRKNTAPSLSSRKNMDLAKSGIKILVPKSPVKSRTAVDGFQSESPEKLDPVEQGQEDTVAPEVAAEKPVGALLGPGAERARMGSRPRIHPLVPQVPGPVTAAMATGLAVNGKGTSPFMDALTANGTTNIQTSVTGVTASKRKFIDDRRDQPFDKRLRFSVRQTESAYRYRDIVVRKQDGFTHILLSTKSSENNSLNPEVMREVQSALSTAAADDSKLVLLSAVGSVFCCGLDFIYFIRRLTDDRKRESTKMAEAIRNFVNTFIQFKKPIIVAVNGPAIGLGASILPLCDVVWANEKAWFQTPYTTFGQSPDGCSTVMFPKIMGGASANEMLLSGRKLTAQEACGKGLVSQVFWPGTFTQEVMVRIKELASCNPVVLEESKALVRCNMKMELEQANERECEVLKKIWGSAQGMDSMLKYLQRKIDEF
Outline: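 GST-tagged chromodomain expressed in E. coli BL21 with 0.2 mM IPTG at 28 °C for 6 h. Purified on GSTrap, tag removed with PreScission protease. Amine-coupled to CM5 chip at pH 4.0–4.5 (5000–10000 RU). Compound run as a 1.5- or 2-fold series from 100 µM in PBSP with 5% DMSO, 25 °C, 30 µL/min, 60 s association and 60 s dissociation.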

[3] = target: T3, Chromodomain Y-like protein (Homo sapiens) (UniProt Q9Y232); experiment: Inhibition of CDYL in human SH-SY5Y cells assessed as decrease in enrichment of CDYL at MYT1 promoter site at 150 uM incubated for 24 hrs by ChIP-qPCR analysis; type: cell-based
T3 sequence (whole entry): T2 sequence (Q9Y232 whole entry)
Outline: (§1)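 About 1×10^7 SH-SY5Y cells given 150 µM compound or DMSO for 24 h, fixed in 1% formaldehyde for 10 min. Chromatin immunoprecipitated overnight-style (12 h, 4 °C) with CDYL or H3K27me3 antibody, captured on Protein A/G beads, washed, decrosslinked at 65 °C. Promoter DNA quantified by qPCR, mean ± S.E.M. of triplicate experiments, Student's t-test.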

[4] = target: T3, Chromodomain Y-like protein (Homo sapiens); experiment: Inhibition of CDYL in human SH-SY5Y cells assessed as decrease in enrichment of H3K27me3 at VGF promoter site at 150 uM incubated for 24 hrs by ChIP-qPCR analysis; type: cell-based; outline: as §1

O=C(Cn1c(=O)oc2ccccc21)N1CCC(N2CCCC2)CC1
Activity [1]: Active
Kd [2]: 500 nM
inhibition [3]: Active
inhibition [4]: Active
